Source: PubChem BioAssay
T cruzi growth-1 – T. cruzi intracellular proliferation inhibitors, primary screen, cell-based, beta-gal Tulahuen parasites, NIH3T3 host, luminescence | AID 624255, 2012 | T. cruzi beta-gal in NIH3T3, GalScreen luminescence, 90 h | inhibition, % at 8.34 µM | actives 5.9% (n = 77,000);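 active means mean inhibition above about 93%, with at least 55% of replicates each passing it, limit read from the data, passing the limit was not always enough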
IDH1 mut inh – inhibitors of IDH1 R132H reductase, primary screen, biochemical, plate reader, single point; actives 0.18% (n = 70,000); Isocitrate dehydrogenase [NADP] cytoplasmic (Homo sapiens), O75874; diaphorase/resazurin fluorescence, 60 min; inhibition, % at 10 µM; AID 624101, 2012; in the data active means inhibition above about 34%;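 further: 0% = DMSO and 100% = no enzyme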
Target sequence (O75874 whole entry R132H): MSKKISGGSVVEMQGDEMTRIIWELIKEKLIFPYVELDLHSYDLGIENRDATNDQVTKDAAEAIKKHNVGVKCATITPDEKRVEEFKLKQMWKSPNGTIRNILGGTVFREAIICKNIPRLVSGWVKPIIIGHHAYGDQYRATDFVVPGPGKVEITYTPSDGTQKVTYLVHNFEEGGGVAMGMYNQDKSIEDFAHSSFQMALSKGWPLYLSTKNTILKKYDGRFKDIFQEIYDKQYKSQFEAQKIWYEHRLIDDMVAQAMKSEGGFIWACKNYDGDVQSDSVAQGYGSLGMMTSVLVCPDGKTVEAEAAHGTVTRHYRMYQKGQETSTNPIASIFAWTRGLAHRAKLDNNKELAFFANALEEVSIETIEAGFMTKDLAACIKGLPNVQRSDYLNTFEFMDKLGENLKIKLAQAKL
KDM4C inh – inhibitors of GASC-1 (KDM4C) histone demethylase, primary screen, biochemical, single concentration HTS; actives 0.15% (n = 96,000); GST-KDM4C 2-372, H3K9me3 peptide, LANCE TR-FRET; Lysine-specific demethylase 4C (Homo sapiens), Q9H3R0; inhibition, % at 12.5 µM;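 active means mean replicate inhibition above about 25%, with at least 55% of replicates also reaching it, limit read from the data, passing the limit was not always enough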
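System: N-terminal GST-fused human GASC-1 (KDM4C) fragment, residues 2-372; amount: enzyme final amount 10 nM; incubation: reaction 30 min RT, detection step 1 h RT; medium: HEPES buffer, pH 7.5, plus ascorbate; technique: LANCE TR-FRET, Eu antibody, ULight-streptavidin, EDTA, ex 340 nm, em 618/671 nm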
Pf Dd2 growth – P. falciparum Dd2 growth inhibitors, primary screen, SYBR Green fluorescence, single dose replicates; activity change, % at 10 µM; actives 2.3% (n = 94,000); 72 h; stronger effect = lower value; AID 1159554, 2015; in the data active means activity change below about -80%
T cruzi growth-2 – T. cruzi intracellular proliferation inhibitors, confirmation, cell-based, NIH3T3 host, beta-gal parasite, luminescence, cherry-pick | shares compounds with T cruzi growth-1 | T. cruzi beta-gal in NIH3T3, GalScreen luminescence, 90 h | inhibition, % at 8.35 µM | actives 72% (n = 5,600);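 active means mean replicate inhibition above about 95% and at least 55% of replicates individually reaching it, limit read from the data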
T cruzi growth-3 – inhibitors of intracellular T. cruzi replication, confirmation, NIH3T3 host cells, beta-gal parasites, cherry-pick, set 2; inhibition, % at 2.09 µM; actives 21% (n = 5,600); T. cruzi beta-gal in NIH3T3, GalScreen luminescence, 90 h; shares compounds with T cruzi growth-1;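 active means mean inhibition above about 95%, with at least 55% of replicates also reaching it, limit read from the data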;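 further: plate controls were neutral control median for no effect and positive control median for full effect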
NIH3T3 tox – cytotoxicity in mouse NIH/3T3 fibroblasts, confirmation, cytotoxicity control for T. cruzi proliferation inhibitor project, cell-based, cherry-pick, single point; shares compounds with T cruzi growth-1; actives 14% (n = 5,600); cytotoxicity (signal decrease), % at 8.35 µM; NIH/3T3 viability, CellTiter-Glo ATP luminescence, 90 h;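 active means mean signal decrease across replicates above about 35% based on untreated-well scatter, with enough replicates individually passing, limit read from the data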;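 further: 0% = median of neutral control wells and 100% = median of positive control wells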
3T3 cytotox 2 – NIH/3T3 fibroblast cytotoxicity, confirmation, cytotoxicity control, cell-based, cherry-pick, single point, set 2. NIH/3T3 viability, CellTiter-Glo ATP luminescence, 90 h. actives 56% (n = 5,600). inhibition, % at 24.9 µM. shares compounds with T cruzi growth-1;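 active means mean loss of cell viability signal at or above a set limit, and enough replicates individually reaching it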;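 further: 0% = median of neutral control wells and 100% = median of positive control wells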
The depositor's hits bear a star. A selection: hits, their analogues and other compounds. The true share with any hit is near 5.8%.

`Cc1cccc(S(=O)(=O)N2CCCCN3[C@H](CO)[C@@H](c4ccc(C#CC(C)C)cc4)[C@@H]3C2)c1` gave T cruzi growth-1 118*, KDM4C inh 1, Pf Dd2 growth -28, T cruzi growth-2 101*, T cruzi growth-3 98*, NIH3T3 tox 10 and 3T3 cytotox 2 49*.
O=C(Cn1cnc2scc(-c3cccc([N+](=O)[O-])c3)c2c1=O)Nc1ccc(Cl)cc1 was read as IDH1 mut inh 0.
O=C(Cc1coc2ccc3ccccc3c12)Nc1cccnc1 was read as IDH1 mut inh -1.
Cc1nn(C)c(C)c1/C=C/C(=O)C(C)(C)C was read as IDH1 mut inh -1.
`O=C(NC[C@H]1[C@H](c2ccccc2)[C@@H](CO)N1C(=O)C1CC1)NC1CCCC1` gave T cruzi growth-1 117*, KDM4C inh -1, Pf Dd2 growth -63, T cruzi growth-2 63, T cruzi growth-3 20, NIH3T3 tox -2 and 3T3 cytotox 2 5.
Screening C[C@@H]1CN([C@H](C)CO)S(=O)(=O)c2ccc(C#Cc3ccccn3)cc2O[C@@H]1CN(C)Cc1ccccc1 returned T cruzi growth-1 101*, IDH1 mut inh -2, KDM4C inh -3, Pf Dd2 growth -20, T cruzi growth-2 73, T cruzi growth-3 53, NIH3T3 tox 4 and 3T3 cytotox 2 99*.
Screening Cc1cccc(OCC(=O)Nc2c[nH]c(=O)[nH]c2=O)c1C returned IDH1 mut inh 1.
C[C@H](CO)N1C[C@H](C)[C@@H](CN(C)C(=O)Nc2ccccc2)OCCCC[C@H](C)Oc2ccc(NC(=O)Nc3ccc(F)cc3)cc2C1=O was read as T cruzi growth-1 100*, KDM4C inh 0, Pf Dd2 growth 17, T cruzi growth-2 inconclusive, T cruzi growth-3 -22, NIH3T3 tox -10 and 3T3 cytotox 2 24.
For COc1ccc2c3c([nH]c2c1)[C@@H](CO)N(Cc1ccccc1)CC31CN(CC2CC2)C1 the results were Pf Dd2 growth -36.
Screening COC(=O)[C@]1(C)CCC[C@@]2(C)[C@H]1CC=C(C)[C@@H]2CCc1ccoc1 returned IDH1 mut inh 5.
C[C@H](CO)N1C[C@H](C)[C@H](CN(C)Cc2ccc(Oc3ccccc3)cc2)Oc2ccc(NC(=O)Nc3ccc(F)cc3)cc2C1=O was read as T cruzi growth-1 109*, KDM4C inh -3, Pf Dd2 growth -13, T cruzi growth-2 98*, T cruzi growth-3 62, NIH3T3 tox 24 and 3T3 cytotox 2 104*.
`COCC(=O)Nc1ccc2c(c1)[C@H]1C[C@@H](CC(=O)NCc3ccc(-c4ccccc4)cc3)O[C@H](CO)[C@H]1O2` gave T cruzi growth-1 102*, IDH1 mut inh 0, KDM4C inh -2, Pf Dd2 growth -42, T cruzi growth-2 12, T cruzi growth-3 -5, NIH3T3 tox 8 and 3T3 cytotox 2 17.
Screening C[C@H](CO)N1C[C@H](C)[C@@H](CN(C)S(=O)(=O)c2ccc(Cl)cc2)OCCCC[C@H](C)Oc2ccc(NC(=O)Nc3ccc4c(c3)OCO4)cc2C1=O returned T cruzi growth-1 106*, KDM4C inh 0, Pf Dd2 growth -64, T cruzi growth-2 114*, T cruzi growth-3 104*, NIH3T3 tox 2 and 3T3 cytotox 2 -3.
Screening CCCC#Cc1ccc2c(c1)O[C@@H](CN(C)CCC)[C@H](C)CN([C@@H](C)CO)S2(=O)=O returned T cruzi growth-1 99*, IDH1 mut inh -2, KDM4C inh 5, Pf Dd2 growth -57, T cruzi growth-2 101*, T cruzi growth-3 62, NIH3T3 tox 39* and 3T3 cytotox 2 104*.
Screening O=C(C[C@@H]1CC[C@@H]2[C@H](COC[C@H](O)CN2Cc2nccs2)O1)NCc1ccc(Oc2ccccc2)cc1 returned KDM4C inh -3 and Pf Dd2 growth -19.
CCS(=O)(=O)N1CC2(C1)CN(S(=O)(=O)c1ccc(C)cc1)[C@H](CO)c1[nH]c3cc(OC)ccc3c12 was read as KDM4C inh 0 and Pf Dd2 growth -40.
N#C[C@H]1[C@@H](c2ccccc2)[C@@H](CO)N1C(=O)Cc1ccccc1 was read as T cruzi growth-1 102*, IDH1 mut inh 0, KDM4C inh -1, Pf Dd2 growth 1, T cruzi growth-2 1, T cruzi growth-3 6, NIH3T3 tox -12 and 3T3 cytotox 2 -12.
For O=C([C@H]1N[C@H]2c3ccc(/C=C/c4ccccc4)c(=O)n3C[C@H]2[C@@H]1CO)N1CCCCC1 the results were T cruzi growth-1 active, KDM4C inh 0, T cruzi growth-2 28, T cruzi growth-3 -31, NIH3T3 tox -9 and 3T3 cytotox 2 -18.
Screening O=C(c1ccc(F)cc1)N1CCCCN2[C@H](CO)[C@@H](c3ccc(C#CC4(O)CCCC4)cc3)[C@H]2C1 returned T cruzi growth-1 100*, KDM4C inh -1, Pf Dd2 growth 0, T cruzi growth-2 35, T cruzi growth-3 16, NIH3T3 tox 3 and 3T3 cytotox 2 -6.
For C[C@@H]1CN([C@H](C)CO)C(=O)CCCn2cc(nn2)CO[C@@H]1CN(C)C(=O)Nc1cccc(F)c1 the results were T cruzi growth-1 11, KDM4C inh -1 and Pf Dd2 growth 9.
Screening C[C@@H]1CN([C@@H](C)CO)C(=O)c2cc(NC(=O)Cc3ccccc3)ccc2O[C@@H](C)CCCCO[C@H]1CN(C)CC1CCCCC1 returned T cruzi growth-1 116*, KDM4C inh -1, Pf Dd2 growth -39, T cruzi growth-2 109*, T cruzi growth-3 59, NIH3T3 tox 1 and 3T3 cytotox 2 58*.
`C[C@@H]1CN([C@@H](C)CO)C(=O)c2cc(NS(=O)(=O)c3ccc(F)cc3)ccc2O[C@@H](C)CCCCO[C@@H]1CN(C)Cc1ccc2c(c1)OCO2` gave T cruzi growth-1 119*, IDH1 mut inh 1, KDM4C inh 0, Pf Dd2 growth -73, T cruzi growth-2 106*, T cruzi growth-3 45, NIH3T3 tox 17 and 3T3 cytotox 2 97*.
Screening C[C@@H]1CCCCO[C@@H](CN(C)Cc2ccc(Cl)c(Cl)c2)[C@@H](C)CN([C@H](C)CO)C(=O)c2cc(NC(=O)CCCCCC(=O)Nc3ccccc3N)ccc2O1 returned IDH1 mut inh 0, KDM4C inh 7 and Pf Dd2 growth -67.
`COc1cccc(-c2cc(C(=O)Nc3ccc(S(=O)(=O)NC(C)=O)cc3)c3ccccc3n2)c1` gave IDH1 mut inh -1.
